High-throughput results deposited in PubChem by several laboratories.
SKKanGAS inh: blocks kanamycin growth of S. pyogenes SKKanGAS strain; BacTiter-Glo, 6 h; inhibition, % at 7.5 µM; 300,000 tested, 1.3% active;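 active = mean replicate score, as percent of positive control median, at least 50; inconclusive = mean below 50 but one replicate at or above 50; inactive = mean and every replicate below 50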;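 also: strain carries kanamycin resistance gene driven by streptokinase promoter and grows in 40 µg/ml kanamycin; loss of luminescence reflects streptokinase promoter inhibition or plain growth inhibition; 0% = median of DMSO wells and 100% = positive control at its reference dose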
T cruzi inh: T. cruzi replication inhibition | inhibition, % (no concentration beside the values) | T. cruzi beta-gal in NIH3T3, luminescence, 90 h | 300,000 tested, 1.4% active;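 active = mean inhibition across valid replicates above about 55%, limit read from the data; inconclusive = mean below that limit but half or more replicates reach it; inactive = mean below it, under half of replicates reach it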;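 also: signal also drops with host cell toxicity which is not excluded here; 0% = plate median of DMSO wells and 100% = zero luminescence signal; higher percent means less beta-gal luminescence so fewer parasites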
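Material: NIH/3T3 host cells with β-galactosidase reporter T. cruzi; Input: 5,000 host fibroblasts per well; Medium: DMEM, 2% fetal bovine serum; Compound: 50 nL DMSO compound solution per well; Schedule: 3 h host attachment, then at least 90 h co-culture; Detection: luminescent β-galactosidase signal after 60 min lysis.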
CSC inhib: blocks cancer stem cells; cancer stem cell-like cells viability, luminescence; inhibition, % at 7.5 µM; 300,000 tested, 1.1% active; in the data active = inhibition above about 75%; inconclusive = no clear call, values can overlap the other calls; tested in HMLE shEcad cells
Beta cell apopt: blocks beta cell apoptosis. AID 435005. 300,000 tested, 0.8% active. INS-1E cytokine-induced death, ATP luminescence, 48 h; percent of positive-control rescue, neutral wells zero. protection from apoptosis, % (concentration not given with the values);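 active = Every replicate reaches about 75%, or at least half do and their mean reaches it too, limit read from the data; inconclusive = At least half of replicates reach the limit but their mean does not; inactive = Under half of replicates reach the limit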;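 also: 0% = cytokine-treated negative control wells and 100% = positive control rescue; higher means more ATP so stronger rescue from cytokine killing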
Mdm2-MdmX inh: inhibitors of human Mdm2/MdmX interaction; 330,000 tested, 3% active; O15151+Q00987; SaOS-2 split-luciferase Mdm2/MdmX complementation, luminescence; inhibition, % at 8 µM;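 active = inhibition of at least 50% at 8 µM in the primary screen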
Target sequence (O15151 whole entry, looked up): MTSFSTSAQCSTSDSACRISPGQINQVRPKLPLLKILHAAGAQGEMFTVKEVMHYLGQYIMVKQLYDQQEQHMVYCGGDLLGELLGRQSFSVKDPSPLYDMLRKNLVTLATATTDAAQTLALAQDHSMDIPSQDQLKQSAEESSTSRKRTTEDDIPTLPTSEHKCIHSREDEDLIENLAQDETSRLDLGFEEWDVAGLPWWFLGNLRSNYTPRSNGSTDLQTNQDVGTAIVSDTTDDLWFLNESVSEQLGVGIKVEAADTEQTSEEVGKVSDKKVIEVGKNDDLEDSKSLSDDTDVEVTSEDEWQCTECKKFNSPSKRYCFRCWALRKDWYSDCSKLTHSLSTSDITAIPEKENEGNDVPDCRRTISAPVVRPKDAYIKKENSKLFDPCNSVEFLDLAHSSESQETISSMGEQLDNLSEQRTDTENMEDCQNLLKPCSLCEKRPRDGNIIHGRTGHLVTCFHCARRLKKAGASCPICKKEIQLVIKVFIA
Target sequence (Q00987 whole entry, looked up): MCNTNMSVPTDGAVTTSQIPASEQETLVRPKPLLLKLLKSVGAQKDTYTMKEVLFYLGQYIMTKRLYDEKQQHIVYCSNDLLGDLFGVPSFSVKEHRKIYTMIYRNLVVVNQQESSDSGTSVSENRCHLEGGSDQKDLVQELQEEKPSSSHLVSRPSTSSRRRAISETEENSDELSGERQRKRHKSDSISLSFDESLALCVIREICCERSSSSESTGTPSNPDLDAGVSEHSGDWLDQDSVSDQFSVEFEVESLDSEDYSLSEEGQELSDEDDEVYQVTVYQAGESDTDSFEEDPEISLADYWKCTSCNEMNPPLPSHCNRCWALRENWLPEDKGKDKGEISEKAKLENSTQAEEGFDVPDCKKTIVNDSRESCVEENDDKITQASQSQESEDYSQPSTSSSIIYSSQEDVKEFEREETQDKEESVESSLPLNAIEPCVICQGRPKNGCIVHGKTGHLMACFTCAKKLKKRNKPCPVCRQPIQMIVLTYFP
Calb FLC: C. albicans growth modulation with fluconazole | C. albicans CaCi-2 (fluconazole-resistant clinical isolate) + fluconazole, Alamar Blue growth, 48 h | growth inhibition, % (concentration not given with the values) | 300,000 tested, 0.57% active;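 active = growth inhibition above about 58% in most replicates, limit read from the data, passing the limit was not always enough; inconclusive = exactly half the replicates above a set limit; inactive = most replicates below a set limit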;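 also: all wells also contain fluconazole at 8 µg/ml as a sub-toxic cotreatment; 0% = median of DMSO wells and 100% = median of geldanamycin control wells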
Mdm2 MdmX conf: confirmation of human Mdm2/MdmX interaction inhibitors; shares compounds with Mdm2-MdmX inh; Mdm2-MdmX binding, luminescent assay; inhibition, % at 8 µM; 10,000 tested, 55% active; in the data active = inhibition above about 40%
Full FLuc ctr: inhibits full-length luciferase, flagging false Mdm2/MdmX hits. shares compounds with Mdm2-MdmX inh. SaOS-2 full-length luciferase counterscreen, luminescence. inhibition, % at 8 µM. 6,200 tested, 77% active. AID 504607;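 active = mean inhibition at 8 µM reaching about 37%, which flags the compound as non-specific, limit read from the data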;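 also: p53-null SaOS-2 cells with luciferase driven by a doxycycline-inducible promoter; compound on cells about two nights before reading with doxycycline added after day one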
An asterisk follows results filed as active; u = inconclusive; x = no result shown. In the library only some 5.7% were active in any assay of this set; here they are far more common.

SMILES | SKKanGAS inh | T cruzi inh | CSC inhib | Beta cell apopt | Mdm2-MdmX inh | Calb FLC | Mdm2 MdmX conf | Full FLuc ctr
Cn1nnnc1Sc1ncnc2scc(-c3ccc(C#N)cc3)c12 | x | x | 44 | -40 | 87* | x | 79* | 60*
C=CCC[C@@H](Cc1ccc(F)cc1)C(=O)OC[C@@H](Cc1c[nH]c2ccccc12)NC(=O)[C@H](CC=C)CC(=O)N[C@H](CO)Cc1ccccc1 | x | x | x | 9 | 76* | x | 25 | x
Cc1ccc(NC(=O)c2cc(CC(C)C)nc3ccccc23)cc1 | 0 | 3 | -5 | -3 | 82* | 2 | 84* | 55*
C[C@H](CO)N1C[C@H](C)[C@@H](CN(C)C(=O)Nc2ccc(C(F)(F)F)cc2)Oc2ccc(NS(=O)(=O)c3ccccc3)cc2C1=O | x | x | -2 | -4 | 5 | x | x | x
Cc1ccc(Oc2ccc(Cl)cc2N)cc1 | -15 | 1 | 3 | -4 | -38 | -12 | x | x
CCOc1ccc(NC(=O)c2nn(-c3ccc(OC)cc3OC)c(=O)c3ccccc23)cc1 | 5 | 7 | -23 | -9 | 26 | 0 | x | x
CCN1C(=NCc2ccco2)N[C@@H](c2cccc(C(F)(F)F)c2)C(C(=O)OC)=C1C | x | x | x | -3 | 56* | x | 25 | x
CCOc1ccc(CSCCNC(=S)Nc2ccc(OC)cc2)cc1 | 1 | -5 | 5 | -2 | 12 | 7 | x | x
O=C(COc1ncnc2ccccc12)Nc1ccc(S(=O)(=O)N2CCOCC2)cc1 | -8 | 0 | -6 | -6 | 0 | 2 | x | x
COc1ccc(-c2cc(-c3c(O)c(OC)c4occc4c3OC)[nH]n2)cc1OC | -4 | 20 | 14 | 8 | 60* | 71 | 31 | 93*
Cc1ccc(OCC(=O)Nc2cccc(S(=O)(=O)N3CCCCCC3)c2)cc1C | 6 | 9 | -7 | 0 | 19 | -4 | x | x
Cc1c(Cl)cccc1NC(=O)CSc1nccn1C | -6 | -8 | -4 | -4 | 15 | x | x | x
CC(C)=CCCC1(C)C=Cc2c(c(C)cc3c2[nH]c2cc(O)ccc23)O1 (stereo not given) | 107* | 30 | 93* | x | 69* | 7 | 3 | x
CCN(c1ccccc1)S(=O)(=O)c1cc(NC(=O)CSc2n[nH]c(=O)[nH]c2=O)ccc1Cl | 4 | 1 | x | 0 | 22 | u | x | x
CC(C)(C)[C@H](N)C(=O)N[C@H]1CCC2C3CC=C4C[C@@H](O)CC[C@]4(C)C3CC[C@@]21C (stereo not given in full) | x | x | 104* | 52 | 100* | x | 100* | 52*
COc1ccc(CCNC(=O)c2ccccc2NC(=O)CN2CCN(c3ccccc3O)CC2)cc1 | x | x | x | x | 54* | x | 45* | 97*
Cc1cc(=O)oc2cc(OCC(=O)OC(C)C(=O)NC3CCCC3)ccc12 (stereo not given) | -3 | -13 | -12 | -2 | 15 | -9 | x | x
O=C(Nc1ccccc1SCC1CSc2nc3ccccc3c(=O)n21)c1cccc(Cl)c1 (stereo not given) | 3 | 26 | 30 | 6 | 77* | -4 | 55* | 43*
Cc1ccc(C)c(S(=O)(=O)N2CCCC2CNC(=O)C(=O)NCC2CCCO2)c1 (stereo not given) | -6 | -5 | -2 | 2 | -5 | -3 | x | x
CCc1nnc(NC(=O)c2nc(S(=O)(=O)Cc3ccccc3)ncc2Cl)s1 | 0 | -9 | 101* | -37 | 100* | -8 | 49* | 6
Cc1cccnc1NC(=S)Nc1ncccc1C | 3 | -4 | -1 | 3 | -176 | 2 | x | x
COc1ccc(NC(=O)CSc2nc3c(sc4ccccc43)c(=O)n2CCCN2CCCC2)cc1 | 7 | 31 | 8 | -3 | 98* | -22 | 70* | 23
C=CCNC(=O)c1c(O)c2cccc3c2n(c1=O)CCC3 | -1 | -5 | 5 | x | 66* | -2 | 56* | 53*
CC(=O)Nc1ccc(Nc2nc(C)c([N+](=O)[O-])c(Nc3ccccc3)n2)cc1 | 40 | 7 | 15 | 17 | 58* | -11 | 35 | x
COc1cccc(NC(=O)CSc2nc(=O)n(Cc3ccncc3)c3c2CCCC3)c1 | -10 | -3 | -9 | x | -17 | 2 | x | x
O=C(Nc1ccccc1)c1ccccc1NS(=O)(=O)c1ccc(Cl)s1 | 28 | -28 | 43 | 52 | 85* | -2 | 62* | 28
